According to ChEMBL document CHEMBL1144733, “Design and synthesis of nitrate esters of aromatic heterocyclic compounds as pharmacological preconditioning agents” (2008):
The source made the active and inactive calls. No cut-off for these calls is given here.

Tests used:
[1] = test system: Oryctolagus cuniculus; test: Increase in circulating cGMP level in New Zealand white rabbit at 1.3 mg/kg, iv after 20 mins of ischemia by enzyme immunoassay relative to control; format: functional, organism-based; design: dose 1.3 mg/kg
How it was run: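 Plasma from rabbits dosed 1.3 mg/kg iv (40 and 1 min pre-ischemia) drawn at 20 min of sustained ischemia. cGMP by competitive enzyme immunoassay: alkaline phosphatase-cGMP conjugate plus polyclonal antibody, 2 h at 25 C shaking, p-nitrophenyl phosphate 1 h, read 450 nm corrected at 550 nm; concentration from standard curve.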

[2] = test system: Oryctolagus cuniculus; test: Increase in MDA level in New Zealand white rabbit at 1.3 mg/kg, iv after 20 mins of ischemia relative to control; format: functional, organism-based; design: dose 1.3 mg/kg
How it was run: (§1)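 Rabbit plasma sampled at baseline, 20 min ischemia, and 1 and 20 min reperfusion after 1.3 mg/kg iv (two boluses). MDA by N-methyl-2-phenyl-indole colorimetric kit: 0.2 ml plasma plus reagent and HCl, 45 C for 60 min, centrifuged, A586; MDA standard curve (2-20 lmol/ml); triplicate; mean ± SEM.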

[3] = test system: Oryctolagus cuniculus; test: Decrease in MDA level in New Zealand white rabbit at 1.3 mg/kg, iv after 20 mins of reperfusion relative to control; format: functional, organism-based; design: dose 1.3 mg/kg; how it was run: as §1
[4] = test system: Oryctolagus cuniculus; test: Cardioprotective effect in New Zealand white rabbit assessed as reduction of infract size at 1.3 mg/kg, iv administered before 30 mins of ischemia and 3 hrs of reperfusion relative to control; format: functional; design: scale not given: the % may be the effect or the level left
How it was run: (§2)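 Anesthetized (pentobarbital 30 mg/kg iv), ventilated male rabbits; regional myocardial ischemia 30 min, reperfusion 3 h. Total 1.3 mg/kg split into two iv boluses in 0.2 ml DMSO + 0.8 ml saline, 40 min and 1 min before ischemia; controls got vehicle. Microspheres delineated risk zone; 3 mm slices stained with 1% TTC, 20 min, 37 C; infarct/risk volume ratio (%). n = 5-10 per group.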

[5] = test system: Oryctolagus cuniculus; test: Cardioprotective effect in New Zealand white rabbit assessed as reduction of infract size at 1.3 mg/kg, iv administered before 30 of mins ischemia and 3 hrs of reperfusion in presence of adenosine receptor blocker 8-(p-sulfonyl) theophylline relative to control; format: functional; design: scale not given: the % may be the effect or the level left; how it was run: as §2
[6] = test system: Oryctolagus cuniculus; test: Cardioprotective effect in New Zealand white rabbit assessed as reduction of infract size at 1.3 mg/kg, iv administered before 30 mins of ischemia and 3 hrs of reperfusion in presence of mitoKATP blocker 5-hydroxydecanoic acid relative to control; format: functional; design: scale not given: the % may be the effect or the level left; how it was run: as §2

Row | SMILES | Activity [1] | Activity [2] | Activity [3] | Activity [4] [%] | Activity [5] [%] | Activity [6] [%]
1 | O=C(NCCO[N+](=O)[O-])c1ccc2ccccc2n1 | Active | Active | Active | 22.4 |  | 
2 | O=[N+]([O-])OCCCCCCCCCCCn1cnc2c(N3CCCCC3)ncnc21 | Active |  | Active |  |  | 
3 | O=[N+]([O-])OCCCCCCn1cnc2c(N3CCCCC3)ncnc21 |  |  | Active | 19.8 | 28.03 | 21.9
4 | O=C(NCCO[N+](=O)[O-])c1cc2ccccc2[nH]1 | Active | Active | Active | 20.5 |  | 40.12
